Screening data: PubChem BioAssay, several laboratories
PDI turbidity – PDI (human) enzyme inhibition; PDI insulin aggregation turbidity, A650, 90 min; inhibition, % at 10 µM; AID 588391; 350,000 compounds, 0.052% hits;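 active = mean inhibition across replicates of 30% or more, whatever share of single replicates reach that level; inconclusive = mean inhibition below 30% while every single replicate reaches 30%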
ERp5 inh – inhibitors of human ERp5 | Q15084 | ERp5 insulin aggregation, absorbance 650 nm, 90 min | inhibition, % at 9.99 µM | 350,000 compounds, 0.05% hits;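 active = mean replicate inhibition above about 25%, with every replicate also reaching it, limit read from the data, passing the limit was not always enough; inconclusive = only one of those two criteria met; inactive = neither criterion met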
Target sequence (Q15084 whole entry, looked up): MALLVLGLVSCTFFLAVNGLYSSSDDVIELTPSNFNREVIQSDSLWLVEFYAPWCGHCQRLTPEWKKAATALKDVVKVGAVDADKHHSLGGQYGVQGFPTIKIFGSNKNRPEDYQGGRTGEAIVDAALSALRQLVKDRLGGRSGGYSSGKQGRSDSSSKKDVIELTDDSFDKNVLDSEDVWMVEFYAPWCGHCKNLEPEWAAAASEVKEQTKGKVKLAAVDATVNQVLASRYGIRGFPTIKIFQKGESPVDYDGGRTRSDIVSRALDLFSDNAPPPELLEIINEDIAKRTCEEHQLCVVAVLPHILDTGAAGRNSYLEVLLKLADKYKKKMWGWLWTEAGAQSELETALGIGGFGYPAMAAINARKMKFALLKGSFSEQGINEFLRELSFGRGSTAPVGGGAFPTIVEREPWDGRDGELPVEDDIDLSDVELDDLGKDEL
ERAP1 inh – inhibitors of human ERAP1 aminopeptidase; 340,000 compounds, 0.15% hits; Q9NZ08; recombinant ERAP1, Leu-AMC fluorescence, 60 min; inhibition, % at 10.7 µM;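 active = mean replicate inhibition of at least 30%, or all replicates individually reaching that 30% level; inactive = mean below 30% and not every replicate reaching it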;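 also: 0% = neutral control wells and 100% = L-leucinethiol positive control wells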
Rin1 Abl inh – inhibitors of human Rin1-Abl protein interaction. P00519+Q13671. TR-FRET Rin1/Abl binding, biochemical. inhibition, % at 7.35 µM. 360,000 compounds, 0.4% hits. AID 588664; in the data active = inhibition above about 5%, passing the limit was not always enough
CAL PDZ FP-1 – inhibitors of human CAL PDZ peptide binding; Q9HD26; purified CAL PDZ, TMR-peptide fluorescence polarization, 1 h; inhibition, % at 24.9 µM; 300,000 compounds, 0.92% hits; AID 602252;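 active = mean inhibition of at least 30% with at least half of replicates also reaching 30%; inconclusive = no clear call, values can overlap the other calls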;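 also: 0% = DMSO neutral control and 100% = excess unlabeled competitor peptide PRC23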
CAL PDZ FP-2 – blocks peptide binding to human CAL PDZ domain; inhibition, % at 20 µM; 330,000 compounds, 0.02% hits; AID 504414; purified CAL PDZ, TMR-peptide fluorescence polarization, 1 h;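 active = highest replicate inhibition of at least 40%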;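 also: plate controls were DMSO neutral control wells for no effect and unlabeled competitor peptide control wells for full effect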
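Material – purified CerCALP PDZ construct · Detection – FP readout, S and P plane fluorescence · Measure – percent inhibition from loss of millipolarization · Controls – unlabelled peptide for full inhibition, DMSO wells as neutral · Probe or stimulus – TMR-labelled reporter peptide T*-PRC34 bound in PDZ groove · Times – 1 h at RT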
An asterisk follows results filed as active; ? = inconclusive; . = not tested or not shown; + = active, no number. Sampled rows, rich in hits. Any-hit rate of the full collection: about 1.1%.

SMILES | PDI turbidity | ERp5 inh | ERAP1 inh | Rin1 Abl inh | CAL PDZ FP-1 | CAL PDZ FP-2
C=CCNc1ncnc2c1ncn2[C@H]1CN(Cc2cccc3ccccc23)C[C@@H](CO)O1 | 39.2* | -5.4 | -0.6 | 0.3 | . | .
COc1cccc(NC(=O)N[C@@H]2C=C[C@@H](CC(=O)Nc3ccccc3)O[C@H]2CO)c1 | . | 0.0 | -0.1 | . | . | .
CCOCCCNC(=O)c1ccc2c(=O)n(Cc3ccc4c(c3)OCO4)c(=S)[nH]c2c1 | -1.6 | 2.1 | -3.4 | -2.3 | 36.8* | 34.5
Cc1c(N2C(=O)c3ccc(Br)cc3C2=O)c(=O)n(-c2ccccc2)n1C | -0.5 | . | . | -0.3 | 36.3* | -0.7
O=[N+]([O-])c1ccc(N2CCCC2)cc1NC1CC1 | -1.3 | 2.5 | 7.0 | -7.5 | 35.6* | -0.8
Cc1ccc(NC(=O)COC(=O)Cn2ccc(=O)[nH]c2=O)cc1C | -3.7 | 1.4 | 4.5 | 3.0 | 39.8* | -0.4
COc1ccccc1C(=O)NC(CCSC)C(=O)NC1CC1 (centres undefined) | 9.3 | -3.9 | -2.8 | 3.8 | 62.0* | -2.0
CO[C@H]1CN(C)C(=O)c2cc(NC(=O)c3ccccc3)ccc2OC[C@H](C)N(C(C)=O)C[C@H]1C | . | -0.5 | -2.2 | . | . | .
C[C@@H]1CN([C@@H](C)CO)C(=O)c2cc(NC(=O)CCC(F)(F)F)ccc2O[C@@H](C)CCCCO[C@@H]1CN(C)C(=O)c1ccccc1 | . | -0.4 | -1.4 | . | . | .
CN(C(=O)COC(=O)c1ccc(S(=O)(=O)N2CCOCC2)cc1)c1ccccc1 | -2.3 | 4.5 | 0.0 | -0.2 | 44.8* | -0.2
CCOc1ccccc1-n1nnnc1SCC(=O)NC(=O)NCc1ccco1 | -1.4 | . | . | -4.2 | -0.7 | -1.9
CC1CCCCC1NC(=O)CN1C(=O)NC(Cc2ccccc2)(Cc2ccccc2)C1=O (centres undefined) | -5.1 | . | . | 3.6 | -1.9 | -0.3
Oc1ccccc1C=NCCCCCCN=Cc1ccccc1O | -5.1 | -2.2 | -2.2 | -4.5 | + | 0.1
COc1ccc(OC)c(NC(=O)[C@H]2CC=CC[C@H]2C(=O)O)c1 | -10.9 | . | . | -0.5 | . | -2.6
CC1(C)CC(NC(=O)C2CCN(S(=O)(=O)c3ccc(Cl)c(C(F)(F)F)c3)CC2)CC(C)(C)N1 | 1.8 | 5.4 | 4.3 | 0.3 | 57.7* | 0.3
COc1ccc2c3c([nH]c2c1)[C@@H](CO)N(C(=O)c1ccc(F)cc1)CC31CCN(C(=O)Nc2cccc(F)c2)CC1 | . | 62.9* | 2.6 | . | . | .
COCC#Cc1cnc2c(c1)C(=O)N([C@@H](C)CO)C[C@@H](C)[C@H](CN(C)C(=O)Nc1cc(F)ccc1F)O2 | . | -3.2 | 2.4 | . | . | .
Cc1noc(NS(=O)(=O)c2ccc(NC(=O)c3ccc(N(C)C)cc3)cc2)c1C | -1.2 | 7.3 | 1.6 | 2.6 | 57.7* | -0.2
C[C@H](CO)N1C[C@H](C)[C@H](CN(C)S(=O)(=O)c2cn(C)cn2)Oc2cc(C3=CCCC3)ccc2S1(=O)=O | . | -2.0 | 1.7 | . | . | .
C[C@@H]1CCCCO[C@@H](CN(C)S(C)(=O)=O)[C@@H](C)CN([C@H](C)CO)C(=O)c2cc(NS(=O)(=O)c3cn(C)cn3)ccc2O1 | . | -2.0 | -5.0 | . | . | .
COc1ccc(CN(C)C[C@H]2OCCCC[C@@H](C)Oc3ccc(NS(=O)(=O)c4cccs4)cc3C(=O)N([C@@H](C)CO)C[C@@H]2C)cc1 | . | 10.4 | 2.1 | . | . | .
CCOCCCNC(=O)c1ccc(OC)cc1 | -4.7 | . | . | -0.4 | -1.5 | -0.7
CCOC(=O)N1CCN(C(=O)CSc2cc(C)nc3c(-c4ccccc4OC)c(C)nn23)CC1 | -0.9 | . | . | -0.7 | -3.2 | -2.0
C[C@@H]1CCCCO[C@H](CN(C)C(=O)c2ccccc2)[C@H](C)CN([C@@H](C)CO)C(=O)c2cc(NC(=O)c3ccncc3)ccc2O1 | . | 4.7 | 3.2 | . | . | .
Cc1cc(C)cc(NC(=O)CSc2nc(=O)n(CCN3CCOCC3)c3c2CCCC3)c1 | -3.0 | 12.8 | 3.7 | -1.4 | 51.8* | -1.2
SMILES | PDI turbidity | ERp5 inh | ERAP1 inh | Rin1 Abl inh | CAL PDZ FP-1 | CAL PDZ FP-2
CSc1cccc(CN2CCCC(CNC(=O)c3ccco3)C2)c1 (centres undefined) | 3.5 | 8.1 | 0.0 | -1.1 | 146.4* | -0.8
COc1ccc2c3c(n(C)c2c1)[C@H](CO)N(C(=O)Nc1ccccc1F)CC31CCN(C(=O)c2ccccc2F)CC1 | . | 0.7 | -0.6 | . | . | .
O=C(Nc1cccc(Cl)c1)N[C@H]1CC[C@H](CCNC(=O)C2CC2)O[C@H]1CO | . | 0.1 | -1.5 | . | . | .
CCOC(=O)/C(C#N)=C/c1ccc(OCC(=O)Nc2ccc(OC)cc2)c(OC)c1 | -2.8 | . | . | 0.2 | 74.6* | -1.2
O=C(CN1CCOCC1)N[C@@H]1CC[C@H](CCn2cc(C3CCCC3)nn2)O[C@H]1CO | . | 3.0 | -1.5 | . | . | .
O=C(O)c1ccc(N/N=C/c2cc(Br)cs2)cc1 | 1.4 | -6.2 | -25.2 | -2.5 | 35.7* | 0.5
CCCCN(C(=O)c1ccc([N+](=O)[O-])o1)c1c(N)n(CC(C)C)c(=O)[nH]c1=O | 1.1 | 0.6 | 87.1* | 0.1 | 5.6 | -0.3
COc1cc(/C=N/Nc2nc(C)cc(C)n2)ccc1O | 8.3 | 4.7 | -2.1 | -3.1 | . | .
CCCCN(C)C(=O)c1ccc(Nc2nc(C(N)CCc3ccccc3)cs2)nc1 (centres undefined) | -2.9 | 3.6 | 1.4 | 2.8 | . | .
CCC1CCC2(CC1)NC(=O)N(CC(=O)Nc1ccc(OC)c(Cl)c1)C2=O (centres undefined) | -1.5 | 3.6 | -0.3 | 0.4 | 81.3* | -0.2
OC[C@@H]1[C@@H](c2ccc(Br)cc2)[C@H]2CN(Cc3ccccn3)CCCCN12 | . | -2.8 | 0.9 | . | . | .
CN(C)C1(CNC(=S)Nc2ccccc2C(F)(F)F)CCCCC1 | -3.4 | -3.7 | -3.4 | -0.3 | 60.8* | 0.2
Cc1cc2nc(/C(C#N)=C/c3ccncc3)[nH]c2cc1C | -0.5 | 1.3 | -2.1 | -1.7 | 107.1* | 15.1
COc1cc(/C=C2\SC(=S)N(NS(=O)(=O)c3ccccc3)C2=O)ccc1O | 40.8* | 1.2 | 0.5 | -0.8 | -10.5 | -1.6
OCCOCCN1CCN(C2=Nc3ccccc3Sc3ccccc32)CC1 | -6.5 | 1.5 | -3.5 | -2.7 | -5.5 | 0.5
COc1cccc(NC(=O)N[C@@H]2CC[C@@H](CC(=O)NCc3ccccn3)O[C@@H]2CO)c1 | . | 3.0 | 1.1 | . | . | .
Nn1c(SCCOc2ccccc2)nnc1-c1cccnc1 | -16.0 | -2.6 | 10.3 | -1.9 | -4.3 | 0.6
Cc1noc(C)c1S(=O)(=O)Nc1ccc2c(c1)CC(=O)N([C@H](C)CO)C[C@@H](C)[C@H](CN(C)S(=O)(=O)c1cccs1)O2 | . | 10.1 | 2.7 | . | . | .
CN1c2ccc(-c3ccc(F)cc3)cc2[C@@H]2[C@@H](CCN2C(=O)c2ccc(F)cc2)[C@H]1CO | . | -0.7 | -0.3 | . | . | .
COc1cc(NC2c3ccccc3C(=O)N2Cc2ccccc2)cc(OC)c1OC (centres undefined) | 0.3 | -3.2 | -1.1 | 1.0 | -13.6 | -1.5
O=C(CNS(=O)(=O)c1ccc([N+](=O)[O-])cc1)N/N=C/c1ccc(O)cc1O | -2.1 | 5.8 | 1.2 | -2.9 | 34.5* | .
COc1ccc(CN2CCC(Oc3ccc(C(=O)N4CCCC4)cc3)CC2)c(F)c1 | -1.7 | 2.1 | 3.5 | 3.1 | 127.7* | 0.1
